Results: ChEMBL document CHEMBL1157378, “Role for cell density in antifungal drug resistance in Candida albicans biofilms” (2007)
Converted amounts (≈) assume the structure as drawn.

Assays:
Type in all cases: functional
[1] = test system: Candida albicans; experiment: Antimicrobial activity against Chk1 deficient Candida albicans CHK21 at planktonic cell density of 10^8 cells/ml after 48 hrs by XTT assay; details: CHK21, 48 h
Method in brief: (§1)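 YNB-grown yeast (50 mM glucose, room temperature, shaken, to ~2 x 10^8 cells/ml) washed into MOPS-buffered RPMI 1640 with L-glutamine and set to the stated density. Exposed to twofold serial drug dilutions (1,024 to 0.0313 µg/ml) at 37°C, 48 h (caspofungin 24 h), with drug-free controls. Read-out: XTT (0.5 g/liter) plus 1 µM menadione, formazan at 490 nm.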

[2] = test system: Candida albicans; experiment: Antimicrobial activity against Chk1 deficient Candida albicans CHK21 dissociated biofilms at cell density of 10^3 cells/ml after 48 hrs by XTT assay; details: CHK21, 48 h
Method in brief: (§2)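 Polystyrene-well biofilms (48 h, 37°C) washed, then broken up in 100 µl RPMI by scraping and aspiration. Cells used undiluted (about 2 x 10^8 cells/ml equivalent) or adjusted by A600 against a hemacytometer-calibrated yeast standard curve. Drug exposure at 37°C for 48 h (caspofungin 24 h), then XTT/menadione read at 490 nm.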

[3] = test system: Candida albicans; experiment: Antimicrobial activity against Chk1 deficient Candida albicans CHK21 dissociated biofilms at cell density of 10^8 cells/ml after 48 hrs by XTT assay; details: CHK21, 48 h; method in brief: as §2
[4] = test system: Candida albicans; experiment: Antimicrobial activity against Chk1 deficient Candida albicans CHK21 intact biofilms after 48 hrs by XTT assay; details: CHK21, 48 h
Method in brief: (§3)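 Biofilm seeded at 1 x 10^6 cells/ml in RPMI in polystyrene microtiter wells and grown 48 h at 37°C in a moist chamber. Washed once and drug added to the same well (twofold dilutions, 1,024 to 0.0313 µg/ml) for 48 h at 37°C (caspofungin 24 h). Read-out: XTT/menadione reduction at 490 nm.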

[5] = test system: Candida albicans; experiment: Antimicrobial activity against Candida albicans GDH2346 intact biofilms after 48 hrs by XTT assay; details: GDH2346, 48 h; method in brief: as §3
[6] = test system: Candida albicans; experiment: Antimicrobial activity against Candida albicans FH1 at planktonic cell density of 10^3 cells/ml after 48 hrs by XTT assay; details: FH1, 48 h; method in brief: as §1
[7] = test system: Candida albicans; experiment: Antimicrobial activity against Candida albicans FH1 at planktonic cell density of 10^8 cells/ml after 48 hrs by XTT assay; details: FH1, 48 h; method in brief: as §1
[8] = test system: Candida albicans; experiment: Antimicrobial activity against Candida albicans FH1 dissociated biofilms at cell density of 10^3 cells/ml after 48 hrs by XTT assay; details: FH1, 48 h; method in brief: as §2
[9] = test system: Candida albicans; experiment: Antimicrobial activity against Candida albicans FH1 dissociated biofilms at cell density of 10^8 cells/ml after 48 hrs by XTT assay; details: FH1, 48 h; method in brief: as §2
[10] = test system: Candida albicans; experiment: Antimicrobial activity against Candida albicans FH1 intact biofilms after 48 hrs by XTT assay; details: FH1, 48 h; method in brief: as §3
[11] = test system: Candida albicans; experiment: Antimicrobial activity against fluconazole-resistant Candida albicans FH5 at planktonic cell density of 10^3 cells/ml after 48 hrs by XTT assay; details: FH5, 48 h; method in brief: as §1
[12] = test system: Candida albicans; experiment: Antimicrobial activity against fluconazole-resistant Candida albicans FH5 at planktonic cell density of 10^8 cells/ml after 48 hrs by XTT assay; details: FH5, 48 h; method in brief: as §1
[13] = test system: Candida albicans; experiment: Antimicrobial activity against fluconazole-resistant Candida albicans FH5 dissociated biofilms at cell density of 10^3 cells/ml after 48 hrs by XTT assay; details: FH5, 48 h; method in brief: as §2
[14] = test system: Candida albicans; experiment: Antimicrobial activity against fluconazole-resistant Candida albicans FH5 dissociated biofilms at cell density of 10^8 cells/ml after 48 hrs by XTT assay; details: FH5, 48 h; method in brief: as §2
[15] = test system: Candida albicans; experiment: Antimicrobial activity against fluconazole-resistant Candida albicans FH5 intact biofilms after 48 hrs by XTT assay; details: FH5, 48 h; method in brief: as §3
[16] = test system: Candida albicans; experiment: Antimicrobial activity against Cdr1, Cdr2 and Mdr1 deficient Candida albicans DSY1050 at planktonic cell density of 10^3 cells/ml after 48 hrs by XTT assay; details: DSY1050, 48 h; method in brief: as §1
[17] = test system: Candida albicans; experiment: Antimicrobial activity against Cdr1, Cdr2 and Mdr1 deficient Candida albicans DSY1050 at planktonic cell density of 10^8 cells/ml after 48 hrs by XTT assay; details: DSY1050, 48 h; method in brief: as §1
[18] = test system: Candida albicans; experiment: Antimicrobial activity against Cdr1, Cdr2 and Mdr1 deficient Candida albicans DSY1050 dissociated biofilms at cell density of 10^3 cells/ml after 48 hrs by XTT assay; details: DSY1050, 48 h; method in brief: as §2
[19] = test system: Candida albicans; experiment: Antimicrobial activity against Cdr1, Cdr2 and Mdr1 deficient Candida albicans DSY1050 dissociated biofilms at cell density of 10^8 cells/ml after 48 hrs by XTT assay; details: DSY1050, 48 h; method in brief: as §2
[20] = test system: Candida albicans; experiment: Antimicrobial activity against Cdr1, Cdr2 and Mdr1 deficient Candida albicans DSY1050 intact biofilms after 48 hrs by XTT assay; details: DSY1050, 48 h; method in brief: as §3
[21] = test system: Candida albicans; experiment: Antimicrobial activity against Chk1 deficient Candida albicans CHK21 at planktonic cell density of 10^3 cells/ml after 48 hrs by XTT assay; details: CHK21, 48 h; method in brief: as §1
[22] = test system: Candida albicans; experiment: Antimicrobial activity against Candida albicans SC5314 at planktonic cell density of 10^3 cells/ml after 48 hrs by XTT assay; details: SC5314, 48 h; method in brief: as §1
[23] = test system: Candida albicans; experiment: Antimicrobial activity against Candida albicans SC5314 dissociated biofilms at cell density of 10^3 cells/ml after 48 hrs by XTT assay; details: SC5314, 48 h; method in brief: as §2
[24] = test system: Candida albicans; experiment: Antimicrobial activity against Candida albicans SC5314 at planktonic cell density of 10^8 cells/ml after 48 hrs by XTT assay; details: SC5314, 48 h; method in brief: as §1
[25] = test system: Candida albicans; experiment: Antimicrobial activity against Candida albicans SC5314 dissociated biofilms at cell density of 10^8 cells/ml after 48 hrs by XTT assay; details: SC5314, 48 h; method in brief: as §2
[26] = test system: Candida albicans; experiment: Antimicrobial activity against Candida albicans SC5314 intact biofilms after 48 hrs by XTT assay; details: SC5314, 48 h; method in brief: as §3
[27] = test system: Candida albicans; experiment: Antimicrobial activity against Candida albicans GDH2346 at planktonic cell density of 10^3 cells/ml after 48 hrs by XTT assay; details: GDH2346, 48 h; method in brief: as §1
[28] = test system: Candida albicans; experiment: Antimicrobial activity against Candida albicans GDH2346 at planktonic cell density of 10^8 cells/ml after 48 hrs by XTT assay; details: GDH2346, 48 h; method in brief: as §1
[29] = test system: Candida albicans; experiment: Antimicrobial activity against Candida albicans GDH2346 dissociated biofilms at cell density of 10^3 cells/ml after 48 hrs by XTT assay; details: GDH2346, 48 h; method in brief: as §2
[30] = test system: Candida albicans; experiment: Antimicrobial activity against Candida albicans GDH2346 dissociated biofilms at cell density of 10^8 cells/ml after 48 hrs by XTT assay; details: GDH2346, 48 h; method in brief: as §2

SMILES: CC(=O)N1CCN(c2ccc(OC[C@H]3CO[C@](Cn4ccnc4)(c4ccc(Cl)cc4Cl)O3)cc2)CC1 [KETOCONAZOLE]
- MIC80 [1]: > 64 µg/mL
- MIC80 [2]: 0.125 µg/mL (≈ 0.235 µM)
- MIC80 [3]: > 64 µg/mL
- MIC80 [4]: > 64 µg/mL
- MIC80 [5]: > 512 µg/mL
- MIC80 [6]: 4 µg/mL (≈ 7.53 µM)
- MIC80 [7]: > 512 µg/mL
- MIC80 [8]: 4 µg/mL (≈ 7.53 µM)
- MIC80 [9]: > 512 µg/mL
- MIC80 [10]: > 512 µg/mL
- MIC80 [11]: 64 µg/mL (≈ 120 µM)
- MIC80 [12]: > 256 µg/mL
- MIC80 [13]: 64 µg/mL (≈ 120 µM)
- MIC80 [14]: > 512 µg/mL
- MIC80 [15]: > 512 µg/mL
- MIC80 [16]: 0.25 µg/mL (≈ 0.47 µM)
- MIC80 [17]: > 256 µg/mL
- MIC80 [18]: 0.125 µg/mL (≈ 0.235 µM)
- MIC80 [19]: > 64 µg/mL
- MIC80 [20]: > 64 µg/mL
- MIC80 [21]: 0.125 µg/mL (≈ 0.235 µM)
- MIC80 [22]: 0.125 µg/mL (≈ 0.235 µM)
- MIC80 [23]: 0.5 µg/mL (≈ 0.941 µM)
- MIC80 [24]: > 512 µg/mL
- MIC80 [25]: > 512 µg/mL
- MIC80 [26]: > 512 µg/mL
- MIC80 [27]: 0.25 µg/mL (≈ 0.47 µM)
- MIC80 [28]: > 512 µg/mL
- MIC80 [29]: 0.125 µg/mL (≈ 0.235 µM)
- MIC80 [30]: > 64 µg/mL
